Experimental data as given in PubChem BioAssay AID602425 (Sanford-Burnham Center for Chemical Genomics, 2012).
Activity calls are given as the source filed them.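 Rule for the calls: active = IC50 of 80 µM or lower; inactive = the rest.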

Target: glucose-6-phosphate dehydrogenase-6-phosphogluconolactonase (PfGluPho) [Plasmodium falciparum 3D7]
Assay: PfG6PD enzyme inhibitors, kinetic orthogonal readout, SAR follow-up, orthogonal assay for PfG6PD antimalarial inhibitor project, biochemical, kinetic direct NADPH detection, set 3 (AID 602425)
Conditions: recombinant PfG6PDH, direct NADPH fluorescence kinetic
Outline: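 Also added: G6P 20 µM and NADP 3 µM final / Assay system: PfG6PDH enzyme / Quantity: enzyme 0.2 µg/mL final / Detection: kinetic NADPH fluorescence, excitation 340 nm, emission 450 nm / Medium: pH 7.5 Tris-HCl (50 mM), 3.3 mM MgCl2, Tween 20, BSA / Timing: reads at 5-min intervals / Doses: test compounds in dose-response series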

In the case of `O=C(NCC1CCCCN1)c1ccc2c(c1)NC(=O)c1ccccc1S2` (configuration not stated), the IC50 is reported as 41.4 µM.
In the case of `CCCN1CCC(NC(=O)c2ccc3c(c2)NC(=O)c2ccccc2S3)C1` (configuration not stated), the IC50 is reported as > 80 µM (inactive).
With `CCN1CCC(NC(=O)c2ccc3c(c2)NC(=O)c2ccccc2S3)C1` (configuration not stated) the IC50 was > 80 µM (inactive).
`CCN1CCC[C@@H]1CNC(=O)c1ccc2c(c1)NC(=O)c1ccccc1N2` was tested, and the IC50 was > 80 µM (inactive).
`CN1CCC(NC(=O)c2ccc3c(c2)NC(=O)c2ccccc2S3)C1` (configuration not stated) was tested, and the IC50 was > 80 µM (inactive).
With `CCN1CCC[C@@H]1CNC(=O)c1ccc2c(c1)NC(=O)c1cccc(C)c1S2` the IC50 was 0.212 µM.
In the case of `CCCN1CCCCC1CNC(=O)c1ccc2c(c1)NC(=O)c1ccccc1S2` (configuration not stated), the IC50 is reported as 62.6 µM.
With `CCN1CCC[C@@H]1CNC(=O)c1ccc2c(c1)NC(=O)c1cc(F)ccc1S2` the IC50 was 49.1 µM.
With `CCCN1CCC[C@@H]1CNC(=O)c1ccc2c(c1)NC(=O)c1ccccc1S2` the IC50 was 11.4 µM.
`O=C(NC[C@H]1CCCN1)c1ccc2c(c1)NC(=O)c1ccccc1S2` was tested, and the IC50 was 40.3 µM.
`CCN1CCC[C@@H]1CNC(=O)c1ccc2c(c1)NC(=O)c1ccc(F)cc1S2` showed an IC50 of 4.34 µM.
Work on `CCN1CCC[C@@H]1CNC(=O)c1ccc2c(c1)NC(=O)c1cc(C)ccc1S2` yielded an IC50 of 24.4 µM.
Work on `CCCCCCN1CCCC1CNC(=O)c1ccc2c(c1)NC(=O)c1ccccc1S2` (configuration not stated) yielded an IC50 of 42.2 µM.
For `CCN1CCCCC1CNC(=O)c1ccc2c(c1)NC(=O)c1ccccc1S2` (configuration not stated), the IC50 was > 80 µM (inactive).
`CN1CCCCC1CNC(=O)c1ccc2c(c1)NC(=O)c1ccccc1S2` (configuration not stated) gave an IC50 of 71.4 µM.
`CN1CCCC1CNC(=O)c1ccc2c(c1)NC(=O)c1ccccc1S2` (configuration not stated) was tested, and the IC50 was 23.3 µM.
For `CCCCN1CCCC1CNC(=O)c1ccc2c(c1)NC(=O)c1ccccc1S2` (configuration not stated), the IC50 was 18.5 µM.
